The source made the active and inactive calls.
Key:
[1] = Neurotoxicity in Sprague-Dawley rat assessed as reduction in nociceptive threshold at 6 mg/kg, iv measured after day 5, 7, 11 and 14; type: toxicity, organism-based; conditions: in vivo
Outline: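 Healthy rats received IV paclitaxel (Taxol) at 0 (vehicle), 3 or 6 mg/kg, four times at 2-day intervals (cumulative 12 or 24 mg/kg), n = 5/group. Paw pressure threshold (mmHg to elicit response, back paws) was measured by Randall–Selitto test. Data were analysed by one-way ANOVA, then Dunnett's test versus control.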

[2] = test system: MDA-MB-231; assay: Antitumor activity against human MDA-MB-231 cells xenografted in athymic nude mouse assessed as reduction in tumor growth at 40 mg/kg, po administered every other day for 4 doses in presence 16 mg/kg encequidar and monitored for 70 to 82 days; type: functional, organism-based; conditions: time 70-82 day
[3] = test system: NCI-H460; assay: Antitumor activity against human NCI-H460 cells xenografted in athymic nude mouse assessed as median tumor growth delay at 24 mg/kg, iv administered every other day for 4 doses and monitored for 48 days; type: functional; conditions: time 48 day
Outline: (§1)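 Female athymic NCr-nu mice carried subcutaneous NCI-H460 xenografts. […] Tumor weights and body weights were followed for 48 days after implantation. Read-out was median tumor growth delay.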

[4] = AUClast in Sprague-Dawley rat at 6 mg/kg, iv measured upto 24 hrs by LC-MS/MS analysis; type: ADME, organism-based; parameters: route intravenous, dose 6 mg/kg, time <=24; conditions: in vivo
[5] = Tmax in Sprague-Dawley rat at 20 mg/kg, po measured upto 24 hrs by LC-MS/MS analysis; type: ADME, organism-based; conditions: in vivo
[6] = Ratio of drug concentration in BALB/c mouse spleen to plasma at 20 mg/kg, po measured upto 24 hrs in presence of 10 mg/kg encequidar by LC-MS/MS analysis; type: ADME, organism-based
[7] = test system: MDA-MB-231; assay: Antitumor activity against human MDA-MB-231 cells xenografted in athymic nude mouse assessed as reduction in median number of days for tumor to reach two tumor mass doubling at 12 mg/kg, iv administered every other day for 4 doses and monitored for 70 to 82 days (reference value: 13.1 day); type: functional; conditions: time 70-82 day
[8] = Drug excretion in Sprague-Dawley rat bile at 20 mg/kg, po in presence of 10 mg/kg encequidar; type: ADME, organism-based; conditions: in vivo
[9] = Drug accumulation in Sprague-Dawley rat plasma at 20 mg/kg, po administered once per week for 4 weeks in presence of 10 mg/kg encequidar by LC-MS/MS analysis; type: ADME, organism-based; conditions: in vivo, 672 h
[10] = Ratio of drug concentration in BALB/c mouse stomach to plasma at 20 mg/kg, po measured upto 24 hrs in presence of 10 mg/kg encequidar by LC-MS/MS analysis; type: ADME, organism-based
[11] = Drug distribution in Sprague-Dawley rat kidney at 20 mg/kg, po measured upto 168 hrs in presence of 10 mg/kg encequidar by LC-MS/MS analysis; type: ADME, organism-based; conditions: in vivo
[12] = test system: NCI-H460; assay: Antitumor activity against human NCI-H460 cells xenografted in athymic nude mouse assessed as median tumor growth delay at 40 mg/kg, po administered every other day for 4 doses in presence of 16 mg/kg encequidar and monitored for 48 days; type: functional; conditions: time 48 day; outline: as §1
[13] = Toxicity in Beagle dog assessed as histiocytosis in lymph nodes at >= 100 mg/kg, po and measured after 13 weeks; type: organism-based, Canis lupus familiaris; conditions: in vivo, 2184 h
[14] = target: T1, Cytochrome P450 2B6 (Homo sapiens, UniProt P20813); assay: Drug metabolism assessed as human CYP2B6-mediated metabolism; type: ADME; conditions: recombinant enzyme
T1 sequence (P20813 whole entry): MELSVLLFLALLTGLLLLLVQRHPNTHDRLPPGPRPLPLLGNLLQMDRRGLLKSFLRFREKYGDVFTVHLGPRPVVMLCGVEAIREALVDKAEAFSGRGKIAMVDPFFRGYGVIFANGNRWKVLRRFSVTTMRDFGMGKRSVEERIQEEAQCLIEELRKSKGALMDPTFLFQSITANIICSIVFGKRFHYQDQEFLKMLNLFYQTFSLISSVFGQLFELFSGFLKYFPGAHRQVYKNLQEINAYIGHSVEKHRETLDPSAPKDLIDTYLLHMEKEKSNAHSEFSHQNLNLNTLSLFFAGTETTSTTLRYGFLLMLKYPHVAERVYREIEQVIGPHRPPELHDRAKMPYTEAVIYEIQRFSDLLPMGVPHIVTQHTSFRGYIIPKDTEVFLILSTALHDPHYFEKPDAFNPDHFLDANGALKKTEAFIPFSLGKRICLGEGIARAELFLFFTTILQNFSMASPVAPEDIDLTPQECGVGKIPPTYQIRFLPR

[15] = Half life in Beagle dog at 3 mg/kg, iv measured upto 48 hrs by LC-MS/MS analysis; type: ADME, organism-based, Canis lupus familiaris; conditions: in vivo
Outline: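 Plasma pharmacokinetics in male Sprague-Dawley rats and male Beagle dogs (n = 3 per species), each given a single dose by IV at 3 mg/kg and by PO at 10 mg/kg. Cmax, Tmax, T1/2 and AUClast were derived for each route. F (%) was calculated from the PO and IV AUClast.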

[16] = Cmax in human upto 360 mg, po administered as repeated dose for 5 consecutive days; type: ADME, organism-based; parameters: route oral, dose <=360; conditions: in vivo
[17] = target: T2, Solute carrier organic anion transporter family member 1B3 (Homo sapiens, UniProt Q9NPD5); assay: Inhibition of human OATP1B3 assessed as reduction in intracellular probe substrate accumulation upto 100 uM by microplate scintillation counter analysis relative to control; type: cell-based
T2 sequence (Q9NPD5 whole entry): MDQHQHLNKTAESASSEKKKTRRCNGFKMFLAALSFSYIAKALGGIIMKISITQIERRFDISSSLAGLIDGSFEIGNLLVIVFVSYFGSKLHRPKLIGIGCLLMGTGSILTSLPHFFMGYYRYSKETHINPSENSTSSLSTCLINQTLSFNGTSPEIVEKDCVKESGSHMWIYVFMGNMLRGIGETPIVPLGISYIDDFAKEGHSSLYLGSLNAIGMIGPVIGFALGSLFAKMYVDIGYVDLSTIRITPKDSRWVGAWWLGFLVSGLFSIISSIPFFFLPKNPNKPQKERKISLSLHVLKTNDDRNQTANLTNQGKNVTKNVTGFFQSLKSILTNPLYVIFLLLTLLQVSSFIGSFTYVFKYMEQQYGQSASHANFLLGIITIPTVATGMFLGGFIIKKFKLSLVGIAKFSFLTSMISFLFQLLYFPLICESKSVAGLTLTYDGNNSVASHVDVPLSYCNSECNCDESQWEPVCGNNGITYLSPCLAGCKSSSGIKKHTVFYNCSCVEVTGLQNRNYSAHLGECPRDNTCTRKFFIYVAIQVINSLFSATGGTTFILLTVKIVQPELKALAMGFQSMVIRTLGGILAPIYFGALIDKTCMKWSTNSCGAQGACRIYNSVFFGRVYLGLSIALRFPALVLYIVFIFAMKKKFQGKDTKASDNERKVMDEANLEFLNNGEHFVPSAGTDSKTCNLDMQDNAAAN
Outline: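 Cellular uptake-inhibition assays used Chinese hamster ovary, HEK293 or MDCKII cells stably expressing the respective human SLC transporter, run alongside the corresponding control cells. Inhibitor was tested at concentrations up to 100 μM.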

[18] = Drug distribution in Sprague-Dawley rat brain; type: ADME, tissue-based; conditions: in vivo
[19] = target: ATP-binding cassette sub-family C member 2 (Homo sapiens, UniProt Q92887); assay: Inhibition of sulfasalazine-stimulated MRP2 ATPase activity (unknown origin) in presence of GSH
ATP-binding cassette sub-family C member 2, sequence (Q92887 whole entry): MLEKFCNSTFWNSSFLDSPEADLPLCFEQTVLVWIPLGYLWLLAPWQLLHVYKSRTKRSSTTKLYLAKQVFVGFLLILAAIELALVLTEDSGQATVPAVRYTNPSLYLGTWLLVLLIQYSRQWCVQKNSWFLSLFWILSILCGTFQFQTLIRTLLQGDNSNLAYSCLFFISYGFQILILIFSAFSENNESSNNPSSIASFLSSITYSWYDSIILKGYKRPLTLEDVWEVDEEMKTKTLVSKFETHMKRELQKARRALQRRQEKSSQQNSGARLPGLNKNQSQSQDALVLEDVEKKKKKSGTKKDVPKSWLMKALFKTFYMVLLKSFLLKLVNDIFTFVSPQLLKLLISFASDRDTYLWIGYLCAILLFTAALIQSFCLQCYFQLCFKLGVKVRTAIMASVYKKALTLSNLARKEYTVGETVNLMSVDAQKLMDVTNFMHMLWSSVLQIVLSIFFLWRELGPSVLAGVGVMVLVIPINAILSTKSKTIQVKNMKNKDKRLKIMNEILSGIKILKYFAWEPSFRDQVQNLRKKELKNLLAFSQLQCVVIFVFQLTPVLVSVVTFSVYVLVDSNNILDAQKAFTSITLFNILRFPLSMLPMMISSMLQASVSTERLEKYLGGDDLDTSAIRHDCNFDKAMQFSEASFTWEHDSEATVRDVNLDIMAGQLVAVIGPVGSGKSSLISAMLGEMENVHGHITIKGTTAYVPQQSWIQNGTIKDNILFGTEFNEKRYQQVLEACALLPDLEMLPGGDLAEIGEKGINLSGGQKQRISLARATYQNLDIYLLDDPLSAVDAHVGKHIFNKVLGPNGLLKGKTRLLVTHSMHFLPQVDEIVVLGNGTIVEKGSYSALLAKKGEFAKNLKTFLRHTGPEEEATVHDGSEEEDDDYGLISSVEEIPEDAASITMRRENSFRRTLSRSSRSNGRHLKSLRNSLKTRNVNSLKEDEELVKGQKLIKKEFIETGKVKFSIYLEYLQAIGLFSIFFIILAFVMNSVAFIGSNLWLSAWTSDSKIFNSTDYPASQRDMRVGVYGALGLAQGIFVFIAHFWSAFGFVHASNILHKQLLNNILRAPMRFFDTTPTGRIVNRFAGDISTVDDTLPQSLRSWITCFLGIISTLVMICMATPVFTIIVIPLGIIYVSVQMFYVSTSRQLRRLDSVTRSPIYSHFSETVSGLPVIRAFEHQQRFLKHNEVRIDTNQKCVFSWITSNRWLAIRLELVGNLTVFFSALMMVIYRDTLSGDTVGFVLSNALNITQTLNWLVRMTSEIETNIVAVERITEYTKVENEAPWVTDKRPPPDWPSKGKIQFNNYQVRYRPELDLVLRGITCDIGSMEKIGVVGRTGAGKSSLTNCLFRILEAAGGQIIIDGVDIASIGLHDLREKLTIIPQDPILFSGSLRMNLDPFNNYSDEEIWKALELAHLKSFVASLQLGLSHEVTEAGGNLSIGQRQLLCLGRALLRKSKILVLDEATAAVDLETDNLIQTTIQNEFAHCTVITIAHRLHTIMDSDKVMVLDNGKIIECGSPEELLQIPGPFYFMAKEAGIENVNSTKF

Compound	Activity [1]	Activity [2]	Time [3] [days]	AUC(0-t) at 24 h [4] [ng·h/mL]	Tmax [5] [h]	Kp at 24 h [6]	Time [7] [days]	Drug excretion [8]	Drug uptake [9]	Kp at 24 h [10]	Drug uptake [11]	Time [12] [days]	Activity [13]	Drug metabolism [14]	half-life [15] [h]	Cmax [16] [ng/mL]	inhibition (INH) [17] [%]	Drug uptake [18]	IC50 [19] [µM]
CC(=O)O[C@H]1C(=O)[C@@]2(C)[C@H]([C@H](OC(=O)c3ccccc3)[C@]3(O)C[C@H](OC(=O)[C@H](O)[C@@H](NC(=O)c4ccccc4)c4ccccc4)C(C)=C1C3(C)C)[C@]1(OC(C)=O)CO[C@@H]1C[C@@H]2O [PACLITAXEL]	Toxic	Active	16.3	2730	0.9	> 1	26.1	Metabolite_Detected	Not Active	> 1	Active	8.7							
COc1cc2c(cc1OC)CN(CCc1ccc(-n3nnc(-c4cc(OC)c(OC)cc4NC(=O)c4cc(=O)c5ccccc5o4)n3)cc1)CC2													Toxic	Metabolite_Notdetected	16.9	22.5	< 50	Not Active	> 100

Reference: ChEMBL document CHEMBL4825663 (J Med Chem, 2021)
